Here are results for 11 compounds from ChEMBL document CHEMBL1153518 (J Med Chem, 2009).

The structures appear in SMILES notation.

Series [1] deals with Human alphaherpesvirus 1. Nature of the series: Antiviral activity against HSV1 KOS infected in HEL cells assessed as inhibition of virus-induced cytopathicity. In kind it is functional, organism-based. To be noted: Human alphaherpesvirus 1, KOS. In a few lines:
(§1)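 Confluent human embryonic lung fibroblast monolayers inoculated with 100 CCID50 virus. After 1–2 h adsorption, residual virus was removed and cultures were incubated with varying compound concentrations. Cytopathicity was scored once untreated infected controls reached full cytopathicity.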

For another series, the system named is Human alphaherpesvirus 2. In words: Antiviral activity against HSV2 G infected in HEL cells assessed as inhibition of virus-induced cytopathicity. In kind it is functional, organism-based. As to conditions: Human alphaherpesvirus 2, strain G. A digest of the protocol:
as §1
(In general: Protection from cytopathic effect is a common read-out in antiviral testing.)

Series [2] deals with Human alphaherpesvirus 1. In words: Antiviral activity against acyclovir […]-resistant thymidine kinase-deficient HSV1 KOS infected in HEL cells assessed as inhibition of virus-induced cytopathicity. The series is classed as functional, organism-based. As to conditions: Human alphaherpesvirus 1, KOS. A digest of the protocol: as §1
Series [3] in a line: Cytotoxicity against HEL cells assessed as concentration required to cause alteration in cell alteration by microscopically. In kind it is cell-based. To be noted: human.
Series [4] has as its system Human immunodeficiency virus 1. Nature of the series: Antiviral activity against HIV1 3B/Lai infected in human CEM cells assessed as inhibition of virus-induced cytopathicity after 4 days. The series is classed as functional, organism-based. As to conditions: Human immunodeficiency virus 1, 3B/Lai, CCRF-CEM, 96 h. A digest of the protocol:
(§2)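 Human CEM cells (~3 × 10^5 cells/mL) infected with 100 CCID50 per mL of HIV-1(IIIB) or HIV-2(ROD), then seeded into wells holding compound dilutions. Incubated 4 days at 37°C. Giant cell formation was scored microscopically.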

In series [5] the test system is Human immunodeficiency virus 2. In words: Antiviral activity against HIV2 ROD infected in human CEM cells assessed as inhibition of virus-induced cytopathicity after 4 days. The series is classed as functional, organism-based. To be noted: Human immunodeficiency virus 2, ISOLATE ROD, CCRF-CEM, 96 h. A digest of the protocol: as §2
The next series deals with CCRF-CEM. Nature of the series: Cytotoxicity against human CEM cells assessed as decrease in cell viability. The series is classed as cell-based.
Series [6] deals with Human immunodeficiency virus 1. In words: Antiviral activity against HIV1 3B/Lai infected in human MT4 cells assessed as suppression of p24 production after 3 days. In kind it is functional, organism-based. As to conditions: Human immunodeficiency virus 1, 3B/Lai, MT4, 72 h. In a few lines:
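MT-4 cells (1 × 10^4 cells/mL) in fresh medium infected with X4LAI.04 stock, 10 μL (0.7 ng p24) per mL of cell suspension. Mixed with medium carrying compound dilutions and kept at 37°C. After 3 days, p24 was measured in culture supernatants.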

In series [7] the test system is MT4. Nature of the series: Cytotoxicity against human MT4 cells assessed as decrease in cell viability. The series is classed as cell-based. In a few lines:
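MT-4 viability was measured by automated propidium iodide-based cell counting, enumerating total and dead cells in untreated and compound-treated cultures.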

Series [8] has as its system MT4. In words: Cytotoxicity against human MT4 cells assessed as inhibition of cell proliferation. The series is classed as cell-based.

The term EC50 denotes the concentration that produces a half-maximal response. By IC50 is commonly meant the concentration that gives 50% inhibition. On to `COC(=O)[C@H](NP(=O)(OCCOCn1cnc2c(=O)[nH]c(N)nc21)Oc1cccc2ccccc12)C(C)C` (some centres not stated), for which the EC50 was > 100000 nM with Human alphaherpesvirus 1 [1]; > 100000 nM with Human alphaherpesvirus 2; > 100 µM in the series on Human alphaherpesvirus 1 [2]; > 100 µM in series [4]; > 100 µM in series [5]. Besides, the MCC in series [3] was > 100 µM. Moreover, in the series on CCRF-CEM, the half-inhibitory concentration (IC50) is > 100 µM.

With `COC(=O)[C@H](C)NP(=O)(OCCOCn1cnc2c(=O)[nH]c(N)nc21)Oc1ccccc1` (some centres not stated), the EC50 in the series with Human alphaherpesvirus 1 [1] stood at 20000 nM; in the series on Human alphaherpesvirus 2 it was 16000 nM; in the series with Human alphaherpesvirus 1 [2], 79 µM; in [4], 17 µM; in series [5] it was 26 µM; in [6], 15 µM. Further, in series [3], the MCC was > 100 µM.

`C[C@H](NP(=O)(OCCOCn1cnc2c(=O)[nH]c(N)nc21)Oc1ccc(F)cc1)C(=O)OCc1ccccc1` (some centres not stated): the half-maximal effective concentration (EC50) was 900 nM in the series on Human alphaherpesvirus 1 [1], 500 nM with Human alphaherpesvirus 2, 1.5 µM in the series on Human alphaherpesvirus 1 [2] and > 20 µM in [5]. Moreover, the MCC in series [3] is > 100 µM. The half-inhibitory concentration (IC50) in the series with CCRF-CEM stood at 76 µM.

Turning to `C[C@@H](NP(=O)(OCCOCn1cnc2c(=O)[nH]c(N)nc21)Oc1ccccc1)C(=O)OCc1ccccc1` (some centres not stated), the concentration giving a half-maximal response (EC50) with Human alphaherpesvirus 1 [1] was 2000 nM; in the series on Human alphaherpesvirus 2, 1400 nM; in the series with Human alphaherpesvirus 1 [2] it was 23 µM; in series [5], > 250 µM. Besides, the MCC in series [3] is > 100 µM. In addition, the IC50 in the series with CCRF-CEM is ≥ 250 µM.

What is called CC50 is the concentration that lowers cell viability or growth by half. Regarding `Nc1nc2c(ncn2COCCO)c(=O)[nH]1` [ACYCLOVIR], the IC50 in the series with MT4 [7] and in the series on CCRF-CEM was > 250 µM throughout. The MCC in series [3] is > 100 µM. Besides, the EC50 in series [4] and in [5] was > 250 µM in each case. In the series on MT4 [8], the 50% cytotoxic concentration (CC50) is > 250 µM.

Take `Nc1nc2c(ncn2COCCOP(=O)(NCC(=O)OCc2ccccc2)Oc2ccccc2)c(=O)[nH]1` (configuration not stated): the EC50 in the series on Human alphaherpesvirus 1 [1] is 3000 nM; with Human alphaherpesvirus 2, 800 nM; with Human alphaherpesvirus 1 [2], 9 µM; in series [4], > 100 µM; in series [5] it was > 100 µM. Moreover, in series [3], the MCC is > 100 µM. Besides, the half-maximal inhibitory concentration (IC50) with CCRF-CEM was > 100 µM.

In the case of `CN(C)/C=N/c1nc2c(ncn2COCCOP(=O)(Oc2ccccc2)N2CCC[C@H]2C(=O)OCc2ccccc2)c(=O)[nH]1` (some centres not stated), the IC50 was > 150 µM in the series on MT4 [7] and 45 µM in the series with CCRF-CEM. Further, the concentration for a half-maximal effect (EC50) in series [4] was > 20 µM; in series [5], > 20 µM; in series [6] it was 30 µM. The CC50 in the series with MT4 [8] was determined as 90 µM.

On to `CC[C@H](C)[C@H](NP(=O)(OCCOCn1cnc2c(=O)[nH]c(N)nc21)Oc1ccccc1)C(=O)OCc1ccccc1` (some centres not stated), for which the concentration giving a half-maximal response (EC50) in the series on Human alphaherpesvirus 1 [1] was 1100 nM; in the series on Human alphaherpesvirus 2, 1100 nM; in the series with Human alphaherpesvirus 1 [2] it was 1.4 µM; in series [4] it was > 20 µM; in [5], > 20 µM. Also, the MCC in [3] is > 100 µM.

As for `COC(=O)[C@@H](NP(=O)(OCCOCn1cnc2c(=O)[nH]c(N)nc21)Oc1cccc2ccccc12)C(C)C` (some centres not stated), the EC50 with Human alphaherpesvirus 1 [1] was > 100000 nM; in the series on Human alphaherpesvirus 2, > 100000 nM; in the series on Human alphaherpesvirus 1 [2] it was > 100 µM; in series [4], > 100 µM; in series [5] it was > 100 µM. Moreover, the MCC in series [3] was > 100 µM. Besides, in the series with CCRF-CEM, the IC50 was > 100 µM.

Turning to `CCOC(=O)[C@@H](NP(=O)(OCCOCn1cnc2c(=O)[nH]c(N)nc21)Oc1cccc2ccccc12)C(C)C` (some centres not stated), the EC50 in the series on Human alphaherpesvirus 1 [1] is 51000 nM; in the series with Human alphaherpesvirus 2 it was 32000 nM; in the series with Human alphaherpesvirus 1 [2], 42 µM; in series [4] it was > 100 µM; in series [5], > 100 µM. In addition, the MCC in series [3] is > 100 µM. Further, in the series with CCRF-CEM, the half-inhibitory concentration (IC50) was > 100 µM.

Regarding `CC(C)[C@H](NP(=O)(OCCOCn1cnc2c(=O)[nH]c(N)nc21)Oc1ccccc1)C(=O)OCc1ccccc1` (some centres not stated), the EC50 is 2000 nM with Human alphaherpesvirus 1 [1]; 850 nM with Human alphaherpesvirus 2; 7.5 µM with Human alphaherpesvirus 1 [2]; > 50 µM in series [4]; > 50 µM in [5]. Besides, in series [3], the MCC was > 100 µM. In addition, the half-maximal inhibitory concentration (IC50) in the series with CCRF-CEM was ≥ 100 µM.
